Results taken from ChEMBL document CHEMBL4316590, “Discovery and synthesis of novel beesioside I derivatives with potent anti-HIV activity” (Eur J Med Chem, 2019).

What was measured:
[1] = system: Human immunodeficiency virus 1; assay: Antiviral activity against HIV1 NL4-3 infected in human MT4 cells by luciferase reporter gene assay; format: functional, organism-based
In short: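 HIV-1 NL4-3 Nanoluc-sec reporter virus (secreted NanoLuc insert) infecting MT4 cells, multicycle replication format, compounds at various concentrations; replication read as NanoLuc luciferase activity (Nano-Glo).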

MT4 = assay: Cytotoxicity against human MT4 cells assessed as reduction in cell viability after 3 days by CellTiter-Glo luminescent assay; format: cell-based; conditions: mt4, 72 h
[2] = Therapeutic index, ratio of CC50 for human MT4 cells to EC50 for HIV1 NL4-3 infected in human MT4 cells; format: toxicity, cell-based; conditions: read-out: Ratio CC50/EC50
In short: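 TI calculated as CC50 (CellTiter-Glo, MT4 cells, 3 days) divided by EC50 (HIV-1 NL4-3 Nanoluc-sec multicycle replication in MT4 cells, luciferase read-out); CC50/EC50 below 5 taken as no selective anti-HIV activity.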

[3] = Human immunodeficiency virus 1, NL4-3, MT4, read-out: EC50

| SMILES | EC50 [1, 3] [µM] | CC50 (MT4) [µM] | EC50 [1] | selectivity ratio [2] |
| --- | --- | --- | --- | --- |
| CC(=O)O[C@H]1[C@@H](O)[C@@]2(C)[C@@H]3CC[C@H]4C(C)(C)[C@@H](O[C@@H]5OC[C@@H](O)[C@H](O)[C@H]5O)CC[C@@]45C[C@@]35CC[C@@]23CO[C@@]2(C(C)(C)O)CC[C@](C)(O2)[C@@H]13 | 4.65 | > 40 | – | – |
| CC(=O)O[C@H]1[C@@H](OC(C)=O)[C@@]2(C)[C@@H]3CC[C@H]4C(C)(C)[C@@H](O)CC[C@@]45C[C@@]35CC[C@@]23CO[C@@]2(C(C)(C)O)CC[C@](C)(O2)[C@@H]13 | – | > 40 | Not Active | < 5 |
| CC(=O)O[C@H]1[C@@H]2O[C@@]3(C(C)(C)O)CC[C@](C)(O3)[C@@H]2[C@@]2(CO)CC[C@@]34C[C@@]35CC[C@H](O[C@@H]3OC[C@@H](O)[C@H](O)[C@H]3O)C(C)(C)[C@@H]5CC[C@H]4[C@]12C | – | > 40 | Not Active | < 5 |
| CC(=O)O[C@H]1[C@@H](OC(C)=O)[C@@]2(C)[C@@H]3CC[C@H]4C(C)(C)C(=O)CC[C@@]45C[C@@]35CC[C@@]23CO[C@@]2(C(C)(C)O)CC[C@](C)(O2)[C@@H]13 | – | > 30 | Not Active | < 5 |
| CC(=O)O[C@H]1[C@H](O)[C@@]2(C)[C@@H]3CC[C@H]4C(C)(C)[C@@H](O[C@@H]5OC[C@@H](O)[C@H](O)[C@H]5O)CC[C@@]45C[C@@]35CC[C@@]23CO[C@@](C)(CCC(=O)C(C)(C)O)[C@@H]13 | > 10 | > 40 | – | < 5 |
| CC(=O)O[C@H]1[C@@H](OC(C)=O)[C@@]2(C)[C@@H]3CC[C@H]4C(C)(C)[C@@H](OC(=O)CCCC(=O)O)CC[C@@]45C[C@@]35CC[C@@]23CO[C@@]2(C(C)(C)O)CC[C@](C)(O2)[C@@H]13 | – | > 20 | Not Active | < 5 |
| CC(C)(O)[C@@H]1CC[C@@](C)([C@H]2[C@@H](O)[C@H](O)[C@@]3(C)[C@@H]4[C@@H](O)C[C@H]5C(C)(C)[C@@H](O[C@@H]6OC[C@@H](O)[C@H](O)[C@H]6O)CC[C@@]56C[C@@]46CC[C@]23C)O1 | – | > 40 | Not Active | < 5 |
| CC(=O)O[C@H]1[C@H](O)[C@H]([C@]2(C)CC[C@@H](C(C)(C)O)O2)[C@@]2(C)CC[C@@]34C[C@@]35CC[C@H](O[C@@H]3OC[C@@H](O)[C@H](O)[C@H]3O)C(C)(C)[C@@H]5CC[C@H]4[C@]12C | 4.85 | > 40 | – | – |
| CCC(=O)O[C@H]1CC[C@]23C[C@]24CC[C@]25CO[C@@]6(C(C)(C)O)CC[C@](C)(O6)[C@H]2[C@@H](OC(C)=O)[C@@H](OC(C)=O)[C@@]5(C)[C@@H]4CC[C@H]3C1(C)C | – | > 40 | Not Active | < 5 |
| CC(=O)O[C@H]1[C@@H](OC(C)=O)[C@@]2(C)[C@@H]3CC[C@H]4C(C)(C)[C@@H](OC(=O)CCC(C)(C)C(=O)O)CC[C@@]45C[C@@]35CC[C@@]23CO[C@@]2(C(C)(C)O)CC[C@](C)(O2)[C@@H]13 | 0.048 | > 5 | – | – |
| CC(=O)O[C@H]1[C@@H](O)[C@@]2(C)[C@@H]3[C@@H](O)C[C@H]4C(C)(C)[C@@H](O[C@@H]5OC[C@@H](O)[C@H](O)[C@H]5O)CC[C@@]45C[C@@]35CC[C@@]23CO[C@@]2(C(C)(C)O)CC[C@](C)(O2)[C@@H]13 | – | > 40 | Not Active | < 5 |
| CC(=O)O[C@H]1[C@@H](OC(C)=O)[C@@]2(C)[C@@H]3CC[C@H]4C(C)(C)[C@@H](OC(=O)COCC(=O)O)CC[C@@]45C[C@@]35CC[C@@]23CO[C@@]2(C(C)(C)O)CC[C@](C)(O2)[C@@H]13 | 0.12 | > 5 | – | – |
| C=C(C)[C@@H]1CC[C@]2(C(=O)O)CC[C@]3(C)[C@H](CC[C@@H]4[C@@]5(C)CC[C@H](OC(=O)CC(C)(C)C(=O)O)C(C)(C)[C@@H]5CC[C@]43C)[C@@H]12 [BEVIRIMAT] | 0.026 | 15.9 | – | 612 |
| C[C@@H]1O[C@@H](O[C@H]2[C@H](O[C@H]3CC[C@]45C[C@]46CC[C@]4(C)[C@@H]([C@]7(C)CC[C@@H](C(C)(C)O)O7)[C@@H](O)C[C@@]4(C)[C@@H]6CC[C@H]5C3(C)C)OC[C@@H](O)[C@@H]2O)[C@H](O)[C@H](O[C@@H]2O[C@H](CO)[C@@H](O)[C@H](O)[C@H]2O)[C@H]1O | > 10 | > 40 | – | < 5 |
| C[C@@H]1O[C@@H](O[C@H]2[C@H](O[C@H]3CC[C@]45C[C@]46CC[C@]4(C)[C@@H]([C@]7(C)CC[C@@H](C(C)(C)O)O7)[C@@H](O)C[C@@]4(C)[C@@H]6[C@@H](O)C[C@H]5C3(C)C)OC[C@@H](O)[C@@H]2O)[C@H](O)[C@H](O)[C@H]1O | > 10 | > 40 | – | < 5 |
| CC1(C)[C@@H](O[C@@H]2OC[C@@H](O)[C@H](O)[C@H]2O)CC[C@]23C[C@]24CC[C@]25CO[C@@]6(C(C)(C)O)CC[C@](C)(O6)[C@H]2[C@@H](O)[C@@H](O)[C@@]5(C)[C@@H]4CC[C@@H]13 | 7.62 | > 40 | – | – |
| CC(=O)O[C@H]1[C@@H](OC(C)=O)[C@@]2(C)[C@@H]3CC[C@H]4C(C)(C)[C@@H](OC(C)=O)CC[C@@]45C[C@@]35CC[C@@]23CO[C@@]2(C(C)(C)O)CC[C@](C)(O2)[C@@H]13 | 2.44 | > 40 | – | – |
| CC(=O)O[C@H]1[C@@H](OC(C)=O)[C@@]2(C)[C@@H]3CC[C@H]4C(C)(C)[C@@H](OC(=O)CC(C)(C)CC(=O)O)CC[C@@]45C[C@@]35CC[C@@]23CO[C@@]2(C(C)(C)O)CC[C@](C)(O2)[C@@H]13 | – | > 20 | Not Active | < 5 |
| CC1(C)[C@@H](O)CC[C@]23C[C@]24CC[C@]25CO[C@@]6(C(C)(C)O)CC[C@](C)(O6)[C@H]2[C@@H](O)[C@@H](O)[C@@]5(C)[C@@H]4CC[C@@H]13 | > 40 | > 40 | – | < 5 |
| CC(=O)O[C@H]1[C@@H]2O[C@@]3(C(C)(C)O[C@H]4O[C@H](CO)[C@@H](O)[C@H](O)[C@H]4O)CC[C@](C)(O3)[C@@H]2[C@@]2(C)CC[C@@]34C[C@@]35CC[C@H](O[C@@H]3OC[C@@H](O)[C@H](O)[C@H]3O)C(C)(C)[C@@H]5CC[C@H]4[C@]12C | 3.76 | 35.4 | – | 9.4 |
| CC(=O)O[C@H]1[C@@H](OC(C)=O)[C@@]2(C)[C@@H]3CC[C@H]4C(C)(C)[C@@H](O[C@@H]5OC[C@@H](O)[C@H](O)[C@H]5O)CC[C@@]45C[C@@]35CC[C@@]23CO[C@@]2(C(C)(C)O)CC[C@](C)(O2)[C@@H]13 | 2.32 | > 40 | – | – |
| CC(=O)O[C@H]1[C@@H](OC(C)=O)[C@@]2(C)[C@@H]3CC[C@H]4C(C)(C)[C@@H](O[C@@H]5OC[C@@H](O)[C@H](O)[C@H]5O)CC[C@@]45C[C@@]35CC[C@@]23CO[C@@](C)(CCC(=O)C(C)(C)O)[C@@H]13 | > 30 | > 30 | – | < 5 |
| CC(=O)O[C@H]1[C@@H](OC(C)=O)[C@@]2(C)[C@@H]3CC[C@H]4C(C)(C)[C@@H](OC(=O)CC(C)(C)C(=O)O)CC[C@@]45C[C@@]35CC[C@@]23CO[C@@]2(C(C)(C)O)CC[C@](C)(O2)[C@@H]13 | 0.025 | > 20 | – | > 800 |
| CC(=O)O[C@H]1[C@@H](OC(C)=O)[C@@]2(C)[C@@H]3CC[C@H]4C(C)(C)[C@@H](OC(=O)CCC(=O)O)CC[C@@]45C[C@@]35CC[C@@]23CO[C@@]2(C(C)(C)O)CC[C@](C)(O2)[C@@H]13 | 7.7 | > 40 | – | – |
| CC(=O)O[C@H]1[C@@H](OC(C)=O)[C@@]2(C)[C@@H]3CC[C@H]4C(C)(C)[C@@H](OC(=O)CC5(CC(=O)O)CCCC5)CC[C@@]45C[C@@]35CC[C@@]23CO[C@@]2(C(C)(C)O)CC[C@](C)(O2)[C@@H]13 | 1.59 | > 20 | – | – |
| CC(=O)O[C@H]1[C@@H](OC(C)=O)[C@@]2(C)[C@@H]3CC[C@H]4C(C)(C)[C@@H](OC(=O)CC(C)C(=O)O)CC[C@@]45C[C@@]35CC[C@@]23CO[C@@]2(C(C)(C)O)CC[C@](C)(O2)[C@@H]13 (some centres not stated) | 1.11 | > 20 | – | – |
| Cc1cn([C@H]2C[C@H](N=[N+]=[N-])[C@@H](CO)O2)c(=O)[nH]c1=O [ZIDOVUDINE] | – | 77.5 | – | – |
| CC(=O)O[C@H]1[C@@H](OC(C)=O)[C@@]2(C)[C@@H]3CC[C@H]4C(C)(C)[C@@H](OC(=O)CC(C)CC(=O)O)CC[C@@]45C[C@@]35CC[C@@]23CO[C@@]2(C(C)(C)O)CC[C@](C)(O2)[C@@H]13 (mixture of isomers) | – | > 20 | Not Active | < 5 |
